Activity calls are given as the source filed them. No cut-off for these calls is given here.
Legend:
[1] = tested on: HeLa; test: Induction of cell cycle arrest in human HeLa cells assessed as accumulation at G0/G1 phase at 10 uM measured after 24 hrs by flow cytometry analysis (reference value: 54.16%); format: functional
[2] = tested on: HeLa; test: Induction of apoptosis in human HeLa cells assessed as early apoptotic cells at 40 uM incubated for 24 hrs by Annexin V-FITC/PI staining based flow cytometry (reference value: 2.84%); format: functional
[3] = target: Signal transducer and activator of transcription 3 (Homo sapiens) (UniProt P40763); test: Inhibition of STAT3 in human HeLa cells assessed as decrease in phosphorylation of STAT3 at Tyr705 upto 80 uM measured 15 to 120 mins by Western blot analysis; format: cell-based; details: dose microM <=80, time lower […], time upper […]
Signal transducer and activator of transcription 3 (Homo sapiens), sequence (P40763 whole entry): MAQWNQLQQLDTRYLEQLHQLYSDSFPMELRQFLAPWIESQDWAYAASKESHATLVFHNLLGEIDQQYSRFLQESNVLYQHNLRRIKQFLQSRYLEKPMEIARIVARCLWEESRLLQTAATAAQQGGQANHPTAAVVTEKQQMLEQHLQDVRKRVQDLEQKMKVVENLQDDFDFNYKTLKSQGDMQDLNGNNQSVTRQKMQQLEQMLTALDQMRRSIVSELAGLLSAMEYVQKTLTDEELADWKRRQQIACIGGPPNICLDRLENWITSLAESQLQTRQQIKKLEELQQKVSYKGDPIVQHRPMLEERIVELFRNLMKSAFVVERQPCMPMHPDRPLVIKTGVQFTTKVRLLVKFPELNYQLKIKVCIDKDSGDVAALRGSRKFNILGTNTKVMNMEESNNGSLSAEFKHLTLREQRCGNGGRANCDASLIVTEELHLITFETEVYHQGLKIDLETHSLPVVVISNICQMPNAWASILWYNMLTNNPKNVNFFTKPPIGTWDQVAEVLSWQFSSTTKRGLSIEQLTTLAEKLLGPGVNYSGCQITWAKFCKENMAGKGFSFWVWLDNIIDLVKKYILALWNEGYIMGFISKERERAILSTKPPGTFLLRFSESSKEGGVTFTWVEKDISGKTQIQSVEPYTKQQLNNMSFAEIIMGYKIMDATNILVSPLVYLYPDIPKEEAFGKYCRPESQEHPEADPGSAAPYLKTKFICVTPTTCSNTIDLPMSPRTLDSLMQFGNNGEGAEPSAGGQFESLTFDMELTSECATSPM
Method in brief: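 Time course in HeLa cells given 80 μM compound, sampled from 15 min onward through multiple hours; parallel runs at 20 and 40 μM. Total cell lysates Western blotted for p-STAT3 (Tyr705), p-STAT3 (Ser727) and total STAT3.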

[4] = tested on: HeLa; test: Induction of cell cycle arrest in human HeLa cells assessed as accumulation at S phase at 20 uM measured after 24 hrs by flow cytometry analysis (reference value: 34.04%); format: functional
[5] = Cytotoxicity against human HEK-Blue IL-6 cells assessed as cell death at > 10 uM; format: cell-based
[6] = target: Signal transducer and activator of transcription 3 (Homo sapiens) (UniProt P40763); test: Inhibition of STAT3 in human Hela cell lysate assessed as inhibition of protein and DNA interaction upto 200 uM incubated 30 mins by electrophoretic mobility shift assay; format: subcellular; details: dose microM <=200, time 30.0 min
[7] = tested on: HeLa; test: Induction of cell cycle arrest in human HeLa cells assessed as accumulation at G2/M phase at 10 uM measured after 24 hrs by flow cytometry analysis (reference value: 11.81%); format: functional
[8] = tested on: HeLa; test: Induction of cell cycle arrest in human HeLa cells assessed as accumulation at G2/M phase at 40 uM measured after 24 hrs by flow cytometry analysis (reference value: 11.81%); format: functional

Question: For `CC(=O)Oc1ccccc1C(=O)Nc1ncc([N+](=O)[O-])s1` [NITAZOXANIDE], which Activity [1] is on record?
Answer: 61.96%

Question: And the Activity [2]?
Answer: 7.48%

Question: And the inhibition [3]?
Answer: inactive

Question: What about the Activity [4] of the same molecule?
Answer: 21.84%

Question: And the Activity [5]?
Answer: Non-Toxic

Question: And the inhibition [6]?
Answer: inactive

Question: What about the Activity [7] of the same molecule?
Answer: 9.59%

Question: And the Activity [8]?
Answer: 6.6%

From ChEMBL document CHEMBL4706740, “Structure-Activity Study of Nitazoxanide Derivatives as Novel STAT3 Pathway Inhibitors” (ACS Med Chem Lett, 2021)
